# Measurements as given in ChEMBL document CHEMBL5058577, “EUbOPEN Chemogenomics Library 2 (Multiplex)” (2022).
# System: Fibroblast
# Experiment: Multiplex assay against human fibroblast
# Format: toxicity, cell-based
# Outline: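 Tubulin, mitochondrial-mass and membrane-permeability phenotypes are per cents of healthy-nucleus cells. Cells were gated by CellPathfinder machine learning into Hoechst high-intensity objects or normal cells, normal cells into healthy, pyknosed or fragmented nuclei, and pyknosed cells into mitotic or apoptotic. Before that, live cells stained at seeding with Hoechst33342, BioTracker Green Microtubule Cytoskeleton Dye, MitoTracker Red and Annexin V Alexa Fluor 680 were imaged on a CQ1 microscope at 37°C and 5% CO2 after compound addition.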
# [1] = 12 h, 1 µM, compound concentration 1 uM, replicate 1
# [2] = 12 h, 1 µM, compound concentration 1 uM, replicate 2
# [3] = 12 h, 10 µM, compound concentration 10 uM, replicate 1
# [4] = 12 h, 10 µM, compound concentration 10 uM, replicate 2
# [5] = 24 h, 1 µM, compound concentration 1 uM, replicate 1
# [6] = 24 h, 1 µM, compound concentration 1 uM, replicate 2
# [7] = 24 h, 10 µM, compound concentration 10 uM, replicate 1
# [8] = 24 h, 10 µM, compound concentration 10 uM, replicate 2
# [9] = 48 h, 1 µM, compound concentration 1 uM, replicate 1
# [10] = 48 h, 1 µM, compound concentration 1 uM, replicate 2
# [11] = 48 h, 10 µM, compound concentration 10 uM, replicate 1
# [12] = 48 h, 10 µM, compound concentration 10 uM, replicate 2
smiles,measurement,setting,value
CC(C)C[C@H](CO)Nc1nc(S[C@@H](C)c2ccccc2)nc2nc(N)sc12 [AZD-8797],Population Apoptotic (%),[1],25%
same,Population Fragmented Nuclei (%),[1],23%
same,Population Healthy Nuclei (%),[1],62%
same,Population Hoechst High Intensity Objects (%),[1],1%
same,Population Membrane Permeable-Phenotype (%),[1],3%
same,Population Mitochondria Different-Phenotype (%),[1],3%
same,Population Mitotic Cells (%),[1],75%
same,Population Normal (%),[1],98%
same,Population Pyknosed Nuclei (%),[1],13%
same,Population Tubulin-Different-Phenotype (%),[1],23%
same,Total Cell Count,[1],146
same,Population Apoptotic (%),[2],31%
same,Population Fragmented Nuclei (%),[2],22%
same,Population Healthy Nuclei (%),[2],55%
same,Population Hoechst High Intensity Objects (%),[2],4%
same,Population Membrane Permeable-Phenotype (%),[2],16%
same,Population Mitochondria Different-Phenotype (%),[2],6%
same,Population Mitotic Cells (%),[2],68%
same,Population Normal (%),[2],95%
same,Population Pyknosed Nuclei (%),[2],21%
same,Population Tubulin-Different-Phenotype (%),[2],46%
same,Total Cell Count,[2],92
same,Population Apoptotic (%),[3],38%
same,Population Fragmented Nuclei (%),[3],18%
same,Population Healthy Nuclei (%),[3],64%
same,Population Hoechst High Intensity Objects (%),[3],3%
same,Population Membrane Permeable-Phenotype (%),[3],0%
same,Population Mitochondria Different-Phenotype (%),[3],6%
same,Population Mitotic Cells (%),[3],61%
same,Population Normal (%),[3],96%
same,Population Pyknosed Nuclei (%),[3],17%
same,Population Tubulin-Different-Phenotype (%),[3],46%
same,Total Cell Count,[3],156
same,Population Apoptotic (%),[4],36%
same,Population Fragmented Nuclei (%),[4],36%
same,Population Healthy Nuclei (%),[4],41%
same,Population Hoechst High Intensity Objects (%),[4],5%
same,Population Membrane Permeable-Phenotype (%),[4],10%
same,Population Mitochondria Different-Phenotype (%),[4],27%
same,Population Mitotic Cells (%),[4],64%
same,Population Normal (%),[4],94%
same,Population Pyknosed Nuclei (%),[4],21%
same,Population Tubulin-Different-Phenotype (%),[4],66%
same,Total Cell Count,[4],122
same,Population Apoptotic (%),[5],44%
same,Population Fragmented Nuclei (%),[5],15%
same,Population Healthy Nuclei (%),[5],69%
same,Population Hoechst High Intensity Objects (%),[5],1%
same,Population Membrane Permeable-Phenotype (%),[5],1%
same,Population Mitochondria Different-Phenotype (%),[5],1%
same,Population Mitotic Cells (%),[5],55%
same,Population Normal (%),[5],98%
same,Population Pyknosed Nuclei (%),[5],14%
same,Population Tubulin-Different-Phenotype (%),[5],24%
same,Total Cell Count,[5],124
same,Population Apoptotic (%),[6],31%
same,Population Fragmented Nuclei (%),[6],29%
same,Population Healthy Nuclei (%),[6],54%
same,Population Hoechst High Intensity Objects (%),[6],0%
same,Population Membrane Permeable-Phenotype (%),[6],17%
same,Population Mitochondria Different-Phenotype (%),[6],3%
same,Population Mitotic Cells (%),[6],68%
same,Population Normal (%),[6],99%
same,Population Pyknosed Nuclei (%),[6],15%
same,Population Tubulin-Different-Phenotype (%),[6],46%
same,Total Cell Count,[6],103
same,Population Apoptotic (%),[7],57%
same,Population Fragmented Nuclei (%),[7],21%
same,Population Healthy Nuclei (%),[7],66%
same,Population Hoechst High Intensity Objects (%),[7],1%
same,Population Membrane Permeable-Phenotype (%),[7],0%
same,Population Mitochondria Different-Phenotype (%),[7],15%
same,Population Mitotic Cells (%),[7],42%
same,Population Normal (%),[7],98%
same,Population Pyknosed Nuclei (%),[7],12%
same,Population Tubulin-Different-Phenotype (%),[7],38%
same,Total Cell Count,[7],168
same,Population Apoptotic (%),[8],33%
same,Population Fragmented Nuclei (%),[8],42%
same,Population Healthy Nuclei (%),[8],38%
same,Population Hoechst High Intensity Objects (%),[8],2%
same,Population Membrane Permeable-Phenotype (%),[8],8%
same,Population Mitochondria Different-Phenotype (%),[8],25%
same,Population Mitotic Cells (%),[8],66%
same,Population Normal (%),[8],97%
same,Population Pyknosed Nuclei (%),[8],19%
same,Population Tubulin-Different-Phenotype (%),[8],85%
same,Total Cell Count,[8],126
same,Population Apoptotic (%),[9],50%
same,Population Fragmented Nuclei (%),[9],25%
same,Population Healthy Nuclei (%),[9],60%
same,Population Hoechst High Intensity Objects (%),[9],1%
same,Population Membrane Permeable-Phenotype (%),[9],1%
same,Population Mitochondria Different-Phenotype (%),[9],1%
same,Population Mitotic Cells (%),[9],50%
same,Population Normal (%),[9],98%
same,Population Pyknosed Nuclei (%),[9],13%
same,Population Tubulin-Different-Phenotype (%),[9],11%
same,Total Cell Count,[9],135
same,Population Apoptotic (%),[10],47%
same,Population Fragmented Nuclei (%),[10],30%
same,Population Healthy Nuclei (%),[10],48%
same,Population Hoechst High Intensity Objects (%),[10],4%
same,Population Membrane Permeable-Phenotype (%),[10],4%
same,Population Mitochondria Different-Phenotype (%),[10],4%
same,Population Mitotic Cells (%),[10],52%
same,Population Normal (%),[10],95%
same,Population Pyknosed Nuclei (%),[10],20%
same,Population Tubulin-Different-Phenotype (%),[10],54%
same,Total Cell Count,[10],95
same,Population Apoptotic (%),[11],60%
same,Population Fragmented Nuclei (%),[11],25%
same,Population Healthy Nuclei (%),[11],65%
same,Population Hoechst High Intensity Objects (%),[11],2%
same,Population Membrane Permeable-Phenotype (%),[11],0%
same,Population Mitochondria Different-Phenotype (%),[11],13%
same,Population Mitotic Cells (%),[11],40%
same,Population Normal (%),[11],97%
same,Population Pyknosed Nuclei (%),[11],9%
same,Population Tubulin-Different-Phenotype (%),[11],35%
same,Total Cell Count,[11],168
same,Population Apoptotic (%),[12],35%
same,Population Fragmented Nuclei (%),[12],45%
same,Population Healthy Nuclei (%),[12],40%
same,Population Hoechst High Intensity Objects (%),[12],1%
same,Population Membrane Permeable-Phenotype (%),[12],12%
same,Population Mitochondria Different-Phenotype (%),[12],18%
same,Population Mitotic Cells (%),[12],64%
same,Population Normal (%),[12],98%
same,Population Pyknosed Nuclei (%),[12],14%
same,Population Tubulin-Different-Phenotype (%),[12],89%
same,Total Cell Count,[12],121
